Assay outcomes: PubChem BioAssay, Broad Institute
Shown are actives, neighbours in structure and some others; about 2.2% of the full set was active somewhere.
Ecoli rRNA inh: reduced GFP signal of wild-type E. coli, primary screen, bacterial rRNA inhibitor project, GFP/RFP fluorescence, OD600, single point. E. coli WT GFP vs humanized-ribosome RFP mutants, 24 h; hits give low values; DMSO median 0, no signal -100. GFP signal change (wild-type ribosome), % (test concentration not listed). hit rate 1.6% among 350,000. AID 720706, 2013;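 active = significant combined selectivity score with lowered wild-type GFP, culture density cut under 30%, mutant RFP and density less affected; inactive = any of these conditions unmet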
ERp5 inh: inhibitors of ERp5-driven insulin aggregation, primary screen, biochemical, turbidity, absorbance 650 nm, single point; Protein disulfide-isomerase A6 (Homo sapiens), Q15084; 90 min; inhibition, % at 9.99 µM; hit rate 0.05% among 350,000;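 active = mean replicate inhibition above about 25%, with every replicate also reaching it, limit read from the data, passing the limit was not always enough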
Target sequence (Q15084 whole entry, looked up): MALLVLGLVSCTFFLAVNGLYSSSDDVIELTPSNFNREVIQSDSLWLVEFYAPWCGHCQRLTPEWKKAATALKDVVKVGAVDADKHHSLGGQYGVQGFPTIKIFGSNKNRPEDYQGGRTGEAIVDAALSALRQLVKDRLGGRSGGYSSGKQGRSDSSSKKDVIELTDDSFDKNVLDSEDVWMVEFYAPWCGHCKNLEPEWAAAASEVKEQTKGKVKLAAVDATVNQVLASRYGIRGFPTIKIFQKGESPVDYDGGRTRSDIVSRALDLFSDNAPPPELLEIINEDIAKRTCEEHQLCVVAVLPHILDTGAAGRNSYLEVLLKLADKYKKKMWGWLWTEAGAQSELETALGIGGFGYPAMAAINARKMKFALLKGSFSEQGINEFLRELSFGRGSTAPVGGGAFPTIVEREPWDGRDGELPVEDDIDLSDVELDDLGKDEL
PvdQ inh: P. aeruginosa PvdQ acylase inhibitors, primary screen, biochemical, fluorescence, plate reader and imaging, single point; AID 488965, 2010; inhibition, % at 10 µM; hit rate 0.063% among 340,000; PvdQ acylase [Pseudomonas aeruginosa LESB58]; purified PvdQ acylase; in the data active = inhibition above about 30%, passing the limit was not always enough
FN deposition inh: inhibitors of fibronectin matrix deposition, primary screen, AH1F cells, Alexa488-fibronectin fluorescence, plate reader. inhibition, % at 12.6 µM. AH1F fibroblasts, overnight. AID 743247, 2014. hit rate 0.086% among 350,000;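 active = mean inhibition across replicates of 30% or more, regardless of how many single replicates reach that level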
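Material: AH1F fibroblast monolayer depositing Alexa488-labelled fibronectin into matrix / Amount: 10000 AH1F cells per well / Signal: fluorescence 485/525 nm / Medium: DMEM, 2% serum / Compound: single dose, pinned / Incubation: 1 h cell adhesion before compound, then overnight fibronectin incubation / Reagent: Alexa488-FN, 24 nM final / Read-out: inhibition of fibronectin deposition signal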
PDI turbidity: inhibitors of human PDI, primary screen, biochemical, turbidity, single point, plate reader; PDI insulin aggregation turbidity, A650, 90 min; AID 588391, 2011; Protein disulfide-isomerase (Homo sapiens), P07237; inhibition, % at 10 µM; hit rate 0.052% among 350,000;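 active = mean inhibition across replicates of 30% or more, whatever share of single replicates reach that level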
HIV Env fusion: inhibitors of HIV-1 Env-driven cell-cell fusion, primary screen, HeLa-JRFL effector, CEM21 target cells, luciferase; inhibition, % at 12.3 µM; hit rate 1.1% among 360,000; AID 651610, 2012;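 active = mean replicate inhibition score of at least 50 and every replicate individually at or above 50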
Each line names hits and unclear results; the compound was inactive in the other large screens; ! = not confirmed by another sample; [ ] = dose if it differs, or a comment.

C[C@H]1CCCCO[C@@H](CN(C)C(=O)c2ccncc2)[C@@H](C)CN([C@@H](C)CO)C(=O)c2cc(NC(=O)NC3CCCCC3)ccc2O1	none (no result: ERp5 inh, PvdQ inh, FN deposition inh, PDI turbidity)
COc1ccc(CNc2cccc3[nH]c(C(F)(F)F)nc23)cc1	none
CCOC(=O)c1ccc(NC(=S)NCCc2ccc(OC)c(OC)c2)cc1	Ecoli rRNA inh -27.5
C[C@@H]1CCCCO[C@@H](CN(C)C(=O)c2ccccc2)[C@H](C)CN([C@@H](C)CO)C(=O)c2cc(NC(=O)NC3CCCCC3)ccc2O1	none (no result: PvdQ inh, PDI turbidity)
O=C(NNC(=O)c1cnccn1)c1ccc(Cl)cc1	Ecoli rRNA inh -39.1
O=C(Cc1cccc(NC(=O)C2CCCN(C(=O)CCc3ccccc3)C2)c1)Nc1cccc(C(=O)N2CCCCC2)c1 (stereo unspecified)	Ecoli rRNA inh -18.0
COc1ccc(NC(=O)Nc2ccc3c(c2)C(=O)N([C@H](C)CO)C[C@@H](C)[C@@H](CN(C)Cc2ccccc2)OCCCC[C@H](C)O3)cc1	none (no result: PvdQ inh, PDI turbidity)
CCC(=O)Nc1sc(Cc2ccc3c(c2)OCO3)c(C)c1C(N)=O	Ecoli rRNA inh -26
C=C1CCN([C@@H](Cc2ccccc2)C(=O)Nc2ccc(OC)cc2)S(=O)(=O)c2ccccc21	HIV Env fusion 105
N=c1c2c(ncn1CCCO)Oc1c(ccc3ccccc13)C2c1ccccc1 (stereo unspecified)	Ecoli rRNA inh -40
CN(Cc1ccccc1)C(=O)c1[nH]cnc1C(=O)NCc1ccccc1	Ecoli rRNA inh -28.3
CN(C)CC(=O)N[C@@H]1CC[C@H](CCNC(=O)C2CCCC2)O[C@@H]1CO	none (no result: PvdQ inh, FN deposition inh, PDI turbidity)
C[C@@H]1CN([C@@H](C)CO)C(=O)c2cc(NC(=O)Cc3ccccc3)ccc2O[C@@H]1CN(C)S(=O)(=O)c1cn(C)cn1	none (no result: PvdQ inh, PDI turbidity, HIV Env fusion)
COc1ccc2c3c(n(C)c2c1)[C@H](CO)N(C(=O)Nc1ccc(F)cc1)CC31CN(S(=O)(=O)c2cccs2)C1	none (no result: ERp5 inh, PvdQ inh, FN deposition inh, PDI turbidity, HIV Env fusion)
C[C@@H]1O[C@@H](OC[C@@H]2O[C@H](Oc3c(-c4ccc(O)cc4)oc4cc(O)cc(O)c4c3=O)[C@@H](O)[C@H](O)[C@H]2O)[C@H](O)[C@H](O)[C@H]1O	PDI turbidity 65.3
Cc1ccccc1OCCNC(=O)c1ccccc1Sc1ccccc1C#N	none (no result: Ecoli rRNA inh, ERp5 inh, FN deposition inh, HIV Env fusion)
O=C1C2C(C(=O)N1Cc1ccco1)C1C=CC2C12CC2 (stereo unspecified)	PvdQ inh 87 (no result: Ecoli rRNA inh, ERp5 inh)
CNC(=S)N1CCN(c2nc(-c3ccc(Cl)cc3)cs2)CC1	Ecoli rRNA inh -25.5
CCSc1nc2c(c(=O)n(C)c(=O)n2C)n1Cc1ccc(Cl)cc1	none (no result: Ecoli rRNA inh, ERp5 inh, FN deposition inh, HIV Env fusion)
COc1ccc([C@@H]2[C@@H]3C(=O)N(C(C)(C)C)C(=O)[C@@H]3[C@]3(Cc4ccccc4)C(=O)N(c4ccc(OC)cc4)C(=O)N23)cc1	none
Cc1[nH]c2ccccc2c1/C=N/NC(=O)c1cc(-c2ccccc2)n[nH]1	Ecoli rRNA inh -23.2
C[C@H]1CN([C@@H](C)CO)C(=O)c2cc(NC(=O)Nc3ccc4c(c3)OCO4)ccc2O[C@H]1CN(C)S(=O)(=O)c1cccs1	HIV Env fusion 57[16.7 µM] (no result: PvdQ inh, PDI turbidity)
COc1ccc(CNC(=O)C2CCN(C(=O)c3ccc(F)cc3)CC2)cc1OC	none
COc1ccc(CC(=O)OCC(=O)Nc2cccc(Br)c2)cc1	ERp5 inh inconclusive
CNC(=O)C[C@@H]1CC[C@H]2[C@H](COc3ccc(NC(=O)C4CCCCC4)cc3C(=O)N2C)O1	none (no result: PvdQ inh, PDI turbidity)
COc1ccc(C[C@@H]2CN3C(=NC[C@@H]3Cc3ccc(O)cc3)N2C[C@H](C)NC(=O)CCC2CCCCC2)cc1	PDI turbidity 40.4 (no result: Ecoli rRNA inh, ERp5 inh, FN deposition inh, HIV Env fusion)
C[C@H](O)[C@@H]1C(=O)N2CCc3c([nH]c4cccc(-c5ccccc5)c34)[C@@H]2C[C@@H]1N(C)C(=O)NC1CCCCC1	HIV Env fusion 61 (no result: PvdQ inh, PDI turbidity)
Cn1c(=O)n(Cc2ccccc2)c2ccccc21	none (no result: FN deposition inh, HIV Env fusion)
Cc1ccccc1-c1ccccc1[C@H]1[C@@H](C#N)N(C(=O)c2ccccc2)[C@@H]1CO	none (no result: Ecoli rRNA inh, PvdQ inh, FN deposition inh, PDI turbidity, HIV Env fusion)
CNC[C@H](O)c1cccc(O)c1	none
CCN(CC(O)c1cccc(O)c1)C(=O)C12CC3CC(CC(C3)C1)C2 (stereo unspecified)	HIV Env fusion 74
c1ccc(-c2cnnc(SCc3cn4cccnc4n3)n2)cc1	none (no result: Ecoli rRNA inh, ERp5 inh, FN deposition inh, HIV Env fusion)
O=C(Nc1cc(Cl)ccn1)C1(c2ccccc2)CC1(Cl)Cl (stereo unspecified)	Ecoli rRNA inh -42
CCc1c(O)nc(SCC(=O)Nc2nc3ccccc3s2)n(C2CCCCC2)c1=O	Ecoli rRNA inh -17
